According to the EternaBench riboswitch data:

Test system: MS2 coat protein
Assay: apparent Kd, MS2 coat protein; higher = weaker binding; RNA-MaP array; FMN 200 µM where present
Procedure, shortened: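 Green signal was scaled to red-channel RNA signal and control-cluster median Fmax, and the apparent Kd was taken as the median of filtered per-cluster binding-curve fits. The binding series used SNAP-549-labelled MS2 coat protein from 0.7 or 1.5 nM, doubling to 3 µM, on designs transcribed by stalled E. coli RNA polymerase on Illumina sequencing-chip clusters. Each series ran without and then with constant ligand in 100 mM Tris-HCl pH 7.5, 80 mM KCl, 4 mM MgCl2, BSA, DTT, yeast tRNA and Tween-20.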

[1] = designed as: OFF switch for flavin mononucleotide, no ligand
[2] = ligand present: flavin mononucleotide, designed as: OFF switch for flavin mononucleotide
[3] = designed as: ON switch for flavin mononucleotide, no ligand
[4] = ligand present: flavin mononucleotide, designed as: ON switch for flavin mononucleotide

| Sequence | apparent Kd [1] [nM] | apparent Kd [2] [nM] | apparent Kd [3] [nM] | apparent Kd [4] [nM] |
| --- | --- | --- | --- | --- |
| UUGUACCGGUGAGGAUAUUUUUGAUAGAACUUUAUGAUAUACAUGAGGAUCACCCAUGUUACUUUAAAGAAGGCAUCGGAUUAU | 19.4 | 15.3 | – | – |
| CAGCGAUAGCUGAACAAUCUAUCUGAGGAUAUUCAUAUAAAACAUGAGGAUCACCCAUGUAAUUGGGAGAAGGCAGAUAGAUUG | – | – | 22.4 | 6.11 |
| UUACGUCACAUUUACAUGAGGAUCACCCAUGUCGAAAGACAUGAGGAUAUGCUACCUAAUUGGUAGCAGAAGGCAUGGACGUCG | – | – | 834 | 81.1 |
| CCUAGUGUGCAGAAGGAGAGUUAACUGCCCGUCGAUGGACUGCACAGAGCUCUAGGAUAUGCACAUGAGGAUCACCCAUGUGCU | 6.53 | 7.76 | – | – |
| GGUCCAUCAUGAGGAUAUGGCACCUUAUUGGUGCCAGAAGGCAUGUCUUUAGACAUGAGGAUCACCCAUGUAAAUAAUUGGACC | – | – | 1030 | 92.5 |
| AGGUAAGACUUAAUUGUGCUGGUGAGAAGGCUACUGGUUGUGGUCUACAUGAGGAUCACCCAUGUUGAGGAUAUCAUCGGUAUC | 606 | 72.7 | – | – |
| CCGGGCAUCGGCCCAUCUAGGCGAAGAAGGGACACGGCCAAGAUCUCACAUGAGGAUCACCCAUGUCAGGAUAUUUGGUUGGAU | 6.56 | 10.3 | – | – |
| AAAACAUGAGGAUCACCCAUGUUUAGAUCGGUCGAUAGAAGUGAGGAUAUACGAAGUUAAGGCUGGUAGAAGGCACUGGGUACA | – | – | 39.8 | 33.3 |
| AAGAAGUCAGGAUAUCCUGCUCGUCACUUGCGUGAUGAGUAGGAGAAGGGACAUGAGGAUCACCCAUGUAAAGG | 137 | 267 | – | – |
| ACAUGAUACAAGAAGGAUGUAUUUGAUUUGAUCAUAGGAUAUUGUUAUAUUGUUUACUCUAAUAACAUGAGGAUCACCCAUGUA | – | – | 7.04 | 6.95 |
| CGUACACAUGAGGAUCACCCAUGUCAGAGGCGGUCAGGAUAUGGGCGGCAUCCGCUAUAGCCAGAAGGGACUGAUG | – | – | 173 | 73.6 |
| GCAGCGUAUGUAGGAUAUCGGUCAGUUUCUGAUCGAGAAGGACAUGAGGAUCACCCAUGUAUAUUCUAGCGUGAGCUAGGCUGC | 18.2 | 25.5 | – | – |
| GAUAGACAUGAGGAUCACCCAUGUGAGGAUAUGCGUACGUUGUCAGUAGGCGACGUGCGCAGAAGGCGCAAGUU | 77.1 | 46.5 | – | – |
| GCUGCAUAGGCAGGAUAUGCAACAAUGAGAAUAAAAUAUAACUCAUUGACAUGAGGAUCACCCAUGUAGAAGGGCCUGUGCAGU | 19 | 18.2 | – | – |
| AGUCCACAUGAGGAUCACCCAUGUCAGGAUAUCUGCUGGAAGAGGGCAGAAAGCCAGGAGAGAAGGGACCUGGG | 37.9 | 74.5 | – | – |
| UUGAAUUAAAAGGAUAUGGGAGUCGAUAGACACCCAGAAGGUUUAACAUGAGGAUCACCCAUGUGUCCUAUCAA | 23.1 | 31.4 | – | – |
| GAUAUGUUAGGAUAUCAAACCUUGUUGAAUCAACGAGCCAGUGAGAAGGAACAUGAGGAUCACCCAUGUGUCCG | 16.2 | 16.3 | – | – |
| GCCAGUUAUGUAGGAUAUGCGCGGCGAGCCUGAGCAGAAGGACAUGAGGAUCACCCAUGUGUUGCGGUCUGAGUACUGAUCGCU | 30.1 | 155 | – | – |
| GCCAGUUAUGUAGGAUAUGCGCGGCGAGCCUGAGCAGAAGGACAUGAGGAUCACCCAUGUGUUGCGGUUUGAGUACUAAUCGCU | 31.5 | 171 | – | – |
| CCUCCACAUGAGGAUCACCCAUGUCAGGAUAUCGUGUGUUUUUUUUCGGUCGCGCGUGCGAGAAGGGACGUCUU | 22.1 | 25 | – | – |
| ACCUAGUCAGGAUAUGUACGGACCGGAAGCGGAUCGGAGGAGCAGAAGGGACAUGAGGAUCACCCAUGUUUGUU | 25.3 | 28 | – | – |
| AGCUGUGGCCGAGGAUAUCUAACAAUCCAAACCGAAAUAUAAUCGGACAUGAGGAUCACCCAUGUAGAGAAGGCGGUCUCAGCA | 48.1 | 65 | – | – |
| GACACUAUGUUUGUCAGAUAGAGAGAGGAUAUGGGUCAUGAGACAUGAGGAUCACCCAUGUUUAAUCAGAAGGCUCGAGUACGA | – | – | 30.7 | 15.6 |
| GGAUUACAUGAGGAUCACCCAUGUGAGGAUAUCGAUGUCCUCAAUAAAGUGCGGGACUCGAGAAGGCACUUGGA | 63 | 83 | – | – |
| AGAAAACAUGAGGAUCACCCAUGUGAGGAUAUCGAUGUCCAGGGCCUGGUGCGGGACUCGAGAAGGCACUGGGA | 59.9 | 86.9 | – | – |
| CCAUGACAAAGUCAUGGAUAACGAACAUGAGGAUCACCCAUGUAGGAUAUGCUACUCAAAGAGUAGCAGAAGGACAUGUGUCUU | 32.7 | 165 | – | – |
| GGACAUCCCACAGGAUAUGCUGGACUUUGUCCAGCAGAAGGGUGAAACACAUGAGGAUCACCCAUGUGGAUGUCCAUAUUUAAU | – | – | 180 | 694 |
| GCUGACGAUGUAGGAUAUCAGUAUAAUAAAUACUGAGAAGGACAUGAGGAUCACCCAUGUAAACUCCGUCAGCAGAGGAAACUC | 19.6 | 24.1 | – | – |

| Sequence | apparent Kd [1] [nM] | apparent Kd [2] [nM] | apparent Kd [3] [nM] | apparent Kd [4] [nM] |
| --- | --- | --- | --- | --- |
| UCGUAUAAGGGCAUUACACAUGAGGAUCACCCAUGUACGUUAGAGGAUAUGCAUUUCAGUUGAACGUAGAAGGCUAGAGAAGGG | 117 | 103 | – | – |
| GCGGUACAUGAGGAUCACCCAUGUCAGGAUAUCCGCUGUUUGUUGAUUGGCAGGCGGUGGAGAAGGGACUUCGC | 35.2 | 33.4 | – | – |
| GCCAUCGCAUGAGGAUAUGGUCAGGUUUCCUGACCAGAAGGCAUGUCAUAAGACAUGAGGAUCACCCAUGUAGUUAAGAUGGCA | – | – | 717 | 48.4 |
| GCAUGACAAAGUCAUGCAUAACGAACAUGAGGAUCACCCAUGUAGGAUAUGCUACUCAAAGAGUAGCAGAAGGACAUGUGUCUU | 31.1 | 160 | – | – |
| UUAAUGAUGUUAGGAUAUACAUGAGGAAUCCUCGUAGAAGGAACAUGACAUGAGGAUCACCCAUGUAACGCUCCGUAGAGCGUA | – | – | 70.2 | 94.3 |
| GGAAAAUUGAUCCCUUUUUAUUACAUGAGGAUCACCCAUGUGCAGGAUAUCGAUUAUUAUAGUUUCGAGAAGGGCAAGAAUUGU | 40.3 | 276 | – | – |
| GGGUACAUCGGAGGAUAUCAUGUAGAUACAUGAGGAUCACCCAUGUCGAUGGAGACAUCGGAGAUUGAGAAGGCCGAUGUACCG | – | – | 272 | 10.1 |
| GAUACACAUGAGGAUCACCCAUGUGAGGAUAUGAUACUAUGUACUUCGGUACAUAGUAUCAGAAGGCACAUUGA | 47.6 | 76.8 | – | – |
| AUGGCUAAUGAGAAGGUGUAUAUAAAUUAUAUACAAGGAUAUCGGUCAAGCAUGAAAACAUGAGGAUCACCCAUGUAAAGCCAU | – | – | 9.37 | 7.57 |
| GCUUGUGAAGGAUAUACUGGCGGCGUGCGCUCGGCGCGCGCACAUGAGGAUCACCCAUGUAGAAGGUCAAACGU | 14.3 | 13.1 | – | – |
| UGUGUGAGACAGGAUAUGCCGGUUGAAUUGCUGGUAGAAGGGUCUACAUGAGGAUCACCCAUGUGGCCGGUUGG | 18.7 | 25.5 | – | – |
| AUGCUUAUCGAAGGAUAUGGUUACAUGAGGAUCACCCAUGUUAUGAUUGGUUACUUGUUUAGUUUCCAGAAGGUCGAUUAGUUA | 58.8 | 225 | – | – |
| CUGUUAUAGGUCCAGUUUUACAACAUGAGGAUCACCCAUGUGCAGGAUAUCGUGUUAAUUUUCAUCGAGAAGGGCAUAGUCACG | 37.6 | 105 | – | – |
| UUAGGACGAAACAUGAGGAUCACCCAUGUGUUAUAAUUAAUAUAGGAUAUGUUUAUACUUUUUGGGCAGAAGGAUGAUAAUGCU | – | – | 19.7 | 15.4 |
| GCAGAACAUGAGGAUCACCCAUGUCUCUAAAGUCGAGGAUAUGGGCAGGUUAUAUCCGAACCAGAAGGCGAUCUGC | – | – | 127 | 43.8 |
| CACUCACAUGAGGAUCACCCAUGUCCUAGGAGGUCAGGAUAUAGCUCGGAUGCGUUGAGGCUAGAAGGGACAGGUU | – | – | 79.5 | 88.6 |
| UAUAGCCCUAGUUCGAGUGUCUAGGAGGAUAUACAGAGGCAGCCAAAGACAUGAGGAUCACCCAUGUAGAAGGCCUAGACGGUA | – | 82.3 | – | – |
| AAAGGACGAGGAUAUACAUGAGGAUCACCCAUGUAAAAAACAUAAUAAAAGAACUUAUGUAGAAGGCGUCCAAA | 58.6 | 336 | – | – |
| GUCGGAAACGACAAAAGUAUGGAUCCAGAAGGCAUGAAACAUGAGGAUCACCCAUGUCAAAGAUAUGAGGAUAUGGAUCCAUAC | – | – | 4.64 | 4.01 |
| CAGCGACAUGGAGGAUAUAGGGCCCAAGGGCACCUAGAAGGCCAAAAGCAGACAGGUCACAUGAGGAUCACCCAUGUACGCCAG | – | – | 241 | 16.3 |
| UGUCGGAGCAGAGGAUAUUACAUGAGGAUCACCCAUGUAUGAACCAAUCGCUGGAAACAGCAAUGUAAGAAGGCUGCUCCGACA | 10.3 | 73.7 | – | – |
| GAUUAACAUGAGGAUCACCCAUGUGAGGAUAUGGAAUGGCUCAUUGUUUGAUUUCCGUCUAGAAGGCACAUCUU | 174 | 160 | – | – |
| CCGAUGUUAGGAUAUACUGCCCGUGGGAUAAACGCCGGGUAGUAGAAGGAACAUGAGGAUCACCCAUGUGACAC | 39.6 | 220 | – | – |
| GCCAUCGCAUGAGGAUAUGCUCCGGUUUCCGGAGCAGAAGGCGUGUCAUAAGACAUGAGGAUCACCCAUGUAGCUAAGAUGGCA | – | – | 249 | 10.8 |
| AAAUGACAUGAGGAUCACCCAUGUCCACCAAAUGGAGGAUAUUGGACGGCAAAACGUUGUUAAGAAGGCCGAAAUU | – | – | 27.6 | 22.3 |
| AGUCUGAGAGGAUAUACAAGGGAAAAAAAAGUAAGAUCCCUACAUGAGGAUCACCCAUGUAGAAGGCUCUGACA | 98 | 43.8 | – | – |
| AAAACCAGAGGAUAUGCGCAUAGAUCAGACUUUGUUUCUUAACAUGAGGAUCACCCAUGUAGAAGGCUGUAAAA | 17.3 | 15.4 | – | – |
